Reference: ChEMBL document CHEMBL4689842, “EUbOPEN Chemogenomics Library wave 1” (2021)

Tested on: HEK-293T
Assay: Multiplex assay against HEK293T;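 for Population Tubulin-Different-Phenotype (%): share of the cells with healthy nuclei that show this phenotype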
Type: toxicity, cell-based
Details: human
How it was run: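 Live cells were stained at seeding with Hoechst33342, BioTracker Green Microtubule Cytoskeleton Dye, MitoTracker Red and Annexin V Alexa Fluor 680, then imaged on a CQ1 microscope at 37°C and 5% CO2 after compound addition. CellPathfinder machine-learning gating split cells into Hoechst high-intensity objects or normal cells. Normal cells were split into healthy, pyknosed or fragmented nuclei, and pyknosed cells into mitotic or apoptotic. Tubulin, mitochondrial-mass and membrane-permeability phenotypes are per cents of healthy-nucleus cells.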

[1] = 12 h, 1 µM, compound concentration 1 uM, replicate 1
[2] = 12 h, 1 µM, compound concentration 1 uM, replicate 2
[3] = 12 h, 10 µM, compound concentration 10 uM, replicate 1
[4] = 12 h, 10 µM, compound concentration 10 uM, replicate 2
[5] = 24 h, 1 µM, compound concentration 1 uM, replicate 1
[6] = 24 h, 1 µM, compound concentration 1 uM, replicate 2
[7] = 24 h, 10 µM, compound concentration 10 uM, replicate 1
[8] = 24 h, 10 µM, compound concentration 10 uM, replicate 2

Cc1ccc2nc(NCCN)c3ncc(C)n3c2c1.O=C(O)C(F)(F)F.O=C(O)C(F)(F)F
Population Apoptotic (%) [1]: 29% | Population Fragmented Nuclei (%) [1]: 14% | Population Healthy Nuclei (%) [1]: 67% | Population Hoechst High Intensity Objects (%) [1]: 13% | Population Membrane Permeable-Phenotype (%) [1]: 6% | Population Mitochondria Different-Phenotype (%) [1]: 2% | Population Mitotic Cells (%) [1]: 70% | Population Normal (%) [1]: 86% | Population Pyknosed Nuclei (%) [1]: 18% | Population Tubulin-Different-Phenotype (%) [1]: 3% | Total Cell Count [1]: 581 | Population Apoptotic (%) [2]: 14% | Population Fragmented Nuclei (%) [2]: 10% | Population Healthy Nuclei (%) [2]: 85% | Population Hoechst High Intensity Objects (%) [2]: 2% | Population Membrane Permeable-Phenotype (%) [2]: 1% | Population Mitochondria Different-Phenotype (%) [2]: 9% | Population Mitotic Cells (%) [2]: 85% | Population Normal (%) [2]: 97% | Population Pyknosed Nuclei (%) [2]: 3% | Population Tubulin-Different-Phenotype (%) [2]: 5% | Total Cell Count [2]: 1754 | Population Apoptotic (%) [3]: 25% | Population Fragmented Nuclei (%) [3]: 13% | Population Healthy Nuclei (%) [3]: 58% | Population Hoechst High Intensity Objects (%) [3]: 14% | Population Membrane Permeable-Phenotype (%) [3]: 5% | Population Mitochondria Different-Phenotype (%) [3]: 14% | Population Mitotic Cells (%) [3]: 75% | Population Normal (%) [3]: 85% | Population Pyknosed Nuclei (%) [3]: 27% | Population Tubulin-Different-Phenotype (%) [3]: 14% | Total Cell Count [3]: 591 | Population Apoptotic (%) [4]: 26% | Population Fragmented Nuclei (%) [4]: 5% | Population Healthy Nuclei (%) [4]: 83% | Population Hoechst High Intensity Objects (%) [4]: 5% | Population Membrane Permeable-Phenotype (%) [4]: 1% | Population Mitochondria Different-Phenotype (%) [4]: 27% | Population Mitotic Cells (%) [4]: 73% | Population Normal (%) [4]: 94% | Population Pyknosed Nuclei (%) [4]: 10% | Population Tubulin-Different-Phenotype (%) [4]: 19% | Total Cell Count [4]: 1004 | Population Apoptotic (%) [5]: 35% | Population Fragmented Nuclei (%) [5]: 14% | Population Healthy Nuclei (%) [5]: 76% | Population Hoechst High Intensity Objects (%) [5]: 6% | Population Membrane Permeable-Phenotype (%) [5]: 5% | Population Mitochondria Different-Phenotype (%) [5]: 3% | Population Mitotic Cells (%) [5]: 64% | Population Normal (%) [5]: 93% | Population Pyknosed Nuclei (%) [5]: 8% | Population Tubulin-Different-Phenotype (%) [5]: 6% | Total Cell Count [5]: 670 | Population Apoptotic (%) [6]: 5% | Population Fragmented Nuclei (%) [6]: 30% | Population Healthy Nuclei (%) [6]: 67% | Population Hoechst High Intensity Objects (%) [6]: 3% | Population Membrane Permeable-Phenotype (%) [6]: 4% | Population Mitochondria Different-Phenotype (%) [6]: 1% | Population Mitotic Cells (%) [6]: 94% | Population Normal (%) [6]: 96% | Population Pyknosed Nuclei (%) [6]: 1% | Total Cell Count [6]: 2957 | Population Apoptotic (%) [7]: 38% | Population Fragmented Nuclei (%) [7]: 14% | Population Healthy Nuclei (%) [7]: 60% | Population Hoechst High Intensity Objects (%) [7]: 20% | Population Membrane Permeable-Phenotype (%) [7]: 6% | Population Mitochondria Different-Phenotype (%) [7]: 18% | Population Mitotic Cells (%) [7]: 61% | Population Normal (%) [7]: 79% | Population Pyknosed Nuclei (%) [7]: 25% | Population Tubulin-Different-Phenotype (%) [7]: 12% | Total Cell Count [7]: 482 | Population Apoptotic (%) [8]: 44% | Population Fragmented Nuclei (%) [8]: 7% | Population Healthy Nuclei (%) [8]: 85% | Population Hoechst High Intensity Objects (%) [8]: 10% | Population Membrane Permeable-Phenotype (%) [8]: 1% | Population Mitochondria Different-Phenotype (%) [8]: 27% | Population Mitotic Cells (%) [8]: 55% | Population Normal (%) [8]: 89% | Population Pyknosed Nuclei (%) [8]: 6% | Population Tubulin-Different-Phenotype (%) [8]: 19% | Total Cell Count [8]: 858
